Results published in ChEMBL document CHEMBL1124574, “Lipophilic analogues of sparsomycin as strong inhibitors of protein synthesis and tumor growth: a structure-activity relationship study” (J Med Chem, 1989).
≈ marks a conversion by molar mass, not a printed value. Calls of active or inactive are those of the source. The calls are words filed in the database; no cut-off is given here.

Legend:
Escherichia coli [1] = test: In vitro inhibition of cell growth in Escherichia coli MRE600; format: functional; details: read-out: ED50 (the source's name)
T-24 = test: In vitro inhibition of cell growth in T24 bladder carcinoma cell line; format: functional; details: Homo sapiens, read-out: ID50 (the source's name)
[2] = lipophilicity parameter(Rm) was determined; format: physicochemical; details: RP-8 HPTLC, 60% methanol/water
How it was run: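 Rf measured by reversed-phase RP-8 HPTLC, eluent 60% methanol/water; Rm computed as log(1/Rf − 1).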

[3] = Water solubility was determined
Escherichia coli [4] = test: In vitro inhibition of modified fragment reaction using ribosomes from Escherichia coli; format: functional; details: read-out: ED50 (the source's name)
Saccharomyces cerevisiae [5] = test: In vitro inhibition of modified fragment reaction using ribosomes from Saccharomyces cerevisiae; format: functional; details: read-out: ED50 (the source's name)
Escherichia coli [6] = test: In vitro inhibition of polyuridylic acid dependent polyphenylalanine synthesis using ribosomes from Escherichia coli; format: functional; details: read-out: ED50 (the source's name)
Saccharomyces cerevisiae [7] = test: In vitro inhibition of polyuridylic acid dependent polyphenylalanine synthesis using ribosomes from Saccharomyces cerevisiae; format: functional; details: read-out: ED50 (the source's name)
L1210 [8] = test: In vitro inhibition of cell growth in L1210 murine leukemia cells; format: functional; details: Mus musculus, read-out: ID50 (the source's name)
[9] = Partition coefficient (logP); details: octanol/water
Escherichia coli [10] = test: In vitro inhibition of Puromycin reaction in the ribosomes from Escherichia coli; format: functional; details: read-out: ED50 (the source's name)
WiDr [11] = test: In vitro inhibition of cell growth in Human WiDr colon carcinoma cell line; format: functional; details: read-out: ID50 (the source's name)
[12] = (§1) Kinetic constant was determined
[13] = lipophilicity parameter (Rm) was determined; details: RP-8 HPTLC, 60% methanol/water
L1210 [14] = test: In Vivo evaluation for the acute toxicity by L1210 clonogenic assay; format: functional, Mus musculus
[15] = In Vivo evaluation for the acute toxicity in mice; details: mouse
Escherichia coli [16] = test: In vitro inhibition of cell growth in Escherichia coli; format: functional; details: read-out: ED50 (the source's name)
WiDr [17] = test: In vitro inhibition of cell growth in Human WiDr colon carcinoma cell line; NT means not tested; format: functional; details: read-out: ID50 (the source's name)
How it was run: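 Human tumor cell line cytotoxicity measured by the automated PIT method (propidium iodide, ink, Triton X-100); ID50 calculated.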

[18] = as §1; format: ADME
Saccharomyces cerevisiae [19] = test: In vitro inhibition of polyuridylic acid dependent polyphenylalanine synthesis using ribosomes from Saccharomyces cerevisiae; Inactive at 100 uM; format: functional
Escherichia coli [20] = test: In vitro inhibition of modified fragment reaction using ribosomes from Escherichia coli; Inactive at 100 uM; format: functional
How it was run: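 Peptidyl transferase assayed by the fragment-reaction protocol, but with intact N-acetyl-Phe-tRNA as substrate in place of its terminal pentanucleotide; ribosomes from the organism named in the line; 50% inhibitory value derived.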

CCCSC[S+]([O-])C[C@H](CO)NC(=O)/C=C/c1c(C)nc(O)nc1O (stereo not given in full)
EC50 (Escherichia coli [1]): 5 µM
IC50 (T-24): 0.65 µM
Rm [2]: -0.261
solubility [3]: 1500 µg/mL (≈ 3850 µM)
EC50 (Escherichia coli [4]): 5.5 µM
EC50 (Saccharomyces cerevisiae [5]): 7.5 µM
EC50 (Escherichia coli [6]): 3 µM
EC50 (Saccharomyces cerevisiae [7]): 7 µM
IC50 (L1210 [8]): 0.14 µM
logP [9]: -0.665
EC50 (Escherichia coli [10]): 0.08 µM
IC50 (WiDr [11]): 0.89 µM
log k0 [12]: 0.117

CCCCCSC[S+]([O-])C[C@H](CO)NC(=O)/C=C/c1c(C)nc(O)nc1O (stereo not given in full)
EC50 (Escherichia coli [1]): 1 µM
IC50 (T-24): 0.28 µM
Rm [13]: 0.16
solubility [3]: 280 µg/mL (≈ 671 µM)
EC50 (Escherichia coli [4]): 2.6 µM
EC50 (Saccharomyces cerevisiae [5]): 2.7 µM
EC50 (Escherichia coli [6]): 1 µM
T/C (L1210 [14]): 386%
EC50 (Saccharomyces cerevisiae [7]): 0.17 µM
LD50 [15]: 4.7 mg/kg
IC50 (L1210 [8]): 0.06 µM
logP [9]: 0.6
EC50 (Escherichia coli [10]): 0.03 µM
IC50 (WiDr [11]): 0.4 µM
log k0 [12]: 1.168

Cc1nc(O)nc(O)c1/C=C/C(=O)N[C@@H](CO)C[S@@+]([O-])CCl
EC50 (Escherichia coli [16]): 20 µM

CCCCCCCCCC[S+]([O-])C[C@H](CO)NC(=O)/C=C/c1c(C)nc(O)nc1O (stereo not given in full)
EC50 (Escherichia coli [4]): 5000 µM
EC50 (Escherichia coli [16]): 3 µM
EC50 (Saccharomyces cerevisiae [5]): 700 µM
EC50 (Escherichia coli [6]): 1.8 µM
EC50 (Saccharomyces cerevisiae [7]): 0.2 µM
IC50 (L1210 [8]): 0.14 µM
EC50 (Escherichia coli [10]): 0.08 µM

CC(=O)NCCSC[S+]([O-])C[C@H](CO)NC(=O)/C=C/c1c(C)nc(O)nc1O (stereo not given in full)
EC50 (Escherichia coli [1]): 100 µM
EC50 (Escherichia coli [4]): 60 µM
EC50 (Saccharomyces cerevisiae [5]): 56 µM
EC50 (Escherichia coli [6]): 34 µM
EC50 (Saccharomyces cerevisiae [7]): 32 µM
IC50 (L1210 [8]): 1.9 µM
EC50 (Escherichia coli [10]): 1 µM

CCCCSC[S+]([O-])C[C@H](C)NC(=O)/C=C/c1c(C)nc(O)nc1O (stereo not given in full)
EC50 (Escherichia coli [1]): 2.5 µM
IC50 (T-24): 0.09 µM
Rm [13]: 0.218
solubility [3]: 940 µg/mL (≈ 2430 µM)
EC50 (Escherichia coli [4]): 12.1 µM
EC50 (Saccharomyces cerevisiae [5]): 15 µM
EC50 (Escherichia coli [6]): 3 µM
T/C (L1210 [14]): 164%
EC50 (Saccharomyces cerevisiae [7]): 1.9 µM
LD50 [15]: 16.5 mg/kg
IC50 (L1210 [8]): 0.05 µM
logP [9]: 0.819
EC50 (Escherichia coli [10]): 0.05 µM
IC50 (WiDr [11]): 0.16 µM
log k0 [12]: 1.29

CSC[S+]([O-])C[C@H](CO)NC(=O)/C=C/c1c(C)[nH]c(=O)[nH]c1=O (stereo not given in full)
EC50 (Escherichia coli [1]): 11 µM
IC50 (T-24): 0.91 µM
Rm [2]: -0.638
solubility [3]: 3800 µg/mL (≈ 10500 µM)
EC50 (Escherichia coli [4]): 3.2 µM
EC50 (Saccharomyces cerevisiae [5]): 2.8 µM
EC50 (Escherichia coli [6]): 8.5 µM
T/C (L1210 [14]): 117%
EC50 (Saccharomyces cerevisiae [7]): 5.2 µM
LD50 [15]: 0.26 mg/kg
IC50 (L1210 [8]): 0.48 µM
logP [9]: -1.71
EC50 (Escherichia coli [10]): 0.1 µM
IC50 (WiDr [11]): 0.92 µM
log k0 [12]: -0.676

CSC[S+]([O-])C[C@H](C)NC(=O)/C=C/c1c(C)nc(O)nc1O (stereo not given in full)
EC50 (Escherichia coli [1]): 5.6 µM
IC50 (T-24): 0.44 µM
Rm [13]: -0.404
solubility [3]: 18000 µg/mL (≈ 52100 µM)
EC50 (Escherichia coli [4]): 18 µM
EC50 (Saccharomyces cerevisiae [5]): 39 µM
EC50 (Escherichia coli [6]): 14.6 µM
T/C (L1210 [14]): 216%
IC50 (WiDr [17]): 0.58 µM
EC50 (Saccharomyces cerevisiae [7]): 50 µM
LD50 [15]: 2.33 mg/kg
IC50 (L1210 [8]): 0.07 µM
logP [9]: -0.699
EC50 (Escherichia coli [10]): 0.25 µM
log k0 [12]: -0.209

CCCCSC[S+]([O-])C[C@H](CO)NC(=O)/C=C/c1c(C)nc(O)nc1O (stereo not given in full)
EC50 (Escherichia coli [1]): 3 µM
IC50 (T-24): 0.23 µM
Rm [13]: -0.028
solubility [3]: 570 µg/mL (≈ 1410 µM)
EC50 (Escherichia coli [4]): 5.1 µM
EC50 (Saccharomyces cerevisiae [5]): 4.8 µM
EC50 (Escherichia coli [6]): 1.8 µM
T/C (L1210 [14]): 156%
EC50 (Saccharomyces cerevisiae [7]): 1 µM
LD50 [15]: 2.33 mg/kg
IC50 (L1210 [8]): 0.1 µM
logP [9]: 0.143
EC50 (Escherichia coli [10]): 0.06 µM
IC50 (WiDr [11]): 0.31 µM
log k0 [12]: 0.777

CCCCCCC[S+]([O-])C[C@H](CO)NC(=O)/C=C/c1c(C)nc(O)nc1O (stereo not given in full)
IC50 (T-24): 0.16 µM
Rm [13]: 0.56
solubility [3]: 220 µg/mL (≈ 551 µM)
EC50 (Escherichia coli [4]): 9 µM
EC50 (Escherichia coli [16]): 1.4 µM
EC50 (Saccharomyces cerevisiae [5]): 5.8 µM
EC50 (Escherichia coli [6]): 0.48 µM
T/C (L1210 [14]): 330%
EC50 (Saccharomyces cerevisiae [7]): 0.1 µM
Log Ko [18]: 1.771
LD50 [15]: 6.1 mg/kg
IC50 (L1210 [8]): 0.15 µM
logP [9]: 1.02
EC50 (Escherichia coli [10]): 0.04 µM
IC50 (WiDr [11]): 0.28 µM

CCCCCC[S+]([O-])C[C@H](CO)NC(=O)/C=C/c1c(C)nc(O)nc1O (stereo not given in full)
IC50 (T-24): 0.35 µM
Rm [13]: 0.235
solubility [3]: 890 µg/mL (≈ 2310 µM)
EC50 (Escherichia coli [4]): 7.5 µM
EC50 (Escherichia coli [16]): 3 µM
EC50 (Saccharomyces cerevisiae [5]): 5 µM
EC50 (Escherichia coli [6]): 0.75 µM
T/C (L1210 [14]): 135%
EC50 (Saccharomyces cerevisiae [7]): 0.14 µM
Log Ko [18]: 1.111
LD50 [15]: 1.6 mg/kg
IC50 (L1210 [8]): 0.14 µM
logP [9]: 0.41
EC50 (Escherichia coli [10]): 0.18 µM
IC50 (WiDr [11]): 0.39 µM

CCC[S+]([O-])C[C@H](C)NC(=O)/C=C/c1c(C)nc(O)nc1O (stereo not given in full)
EC50 (Escherichia coli [1]): 9.5 µM
EC50 (Escherichia coli [6]): 80 µM
EC50 (Saccharomyces cerevisiae [7]): 200 µM
IC50 (L1210 [8]): 0.45 µM
EC50 (Escherichia coli [10]): 0.38 µM

Cc1nc(O)nc(O)c1/C=C/C(=O)N[C@@H](C)C[S+]([O-])CCl (stereo not given in full)
EC50 (Escherichia coli [16]): 7.5 µM
EC50 (Escherichia coli [6]): 86 µM
IC50 (L1210 [8]): 0.15 µM
ED50 (Saccharomyces cerevisiae [19]): inactive
ED50 (Escherichia coli [20]): inactive

Cc1nc(O)nc(O)c1/C=C/C(=O)N[C@@H](CO)C[S+]([O-])CSC(C)(C)C (stereo not given in full)
EC50 (Escherichia coli [4]): 27.5 µM
EC50 (Saccharomyces cerevisiae [5]): 100 µM
EC50 (Escherichia coli [6]): 31 µM
EC50 (Saccharomyces cerevisiae [7]): 900 µM
EC50 (Escherichia coli [10]): 0.31 µM

CCC[S+]([O-])C[C@H](CO)NC(=O)/C=C/c1c(C)nc(O)nc1O (stereo not given in full)
EC50 (Escherichia coli [1]): 36 µM
EC50 (Escherichia coli [4]): 4.5 µM
EC50 (Saccharomyces cerevisiae [5]): 6.2 µM
EC50 (Escherichia coli [6]): 140 µM
EC50 (Saccharomyces cerevisiae [7]): 42 µM
IC50 (L1210 [8]): 0.75 µM
EC50 (Escherichia coli [10]): 0.23 µM

CCCCCCCCSC[S+]([O-])C[C@H](C)NC(=O)/C=C/c1c(C)nc(O)nc1O (stereo not given in full)
IC50 (T-24): 0.14 µM
Rm [13]: 1.151
solubility [3]: 15 µg/mL (≈ 33.8 µM)
EC50 (Escherichia coli [4]): 46 µM
EC50 (Escherichia coli [16]): 15 µM
EC50 (Saccharomyces cerevisiae [5]): 60 µM
EC50 (Escherichia coli [6]): 8.5 µM
EC50 (Saccharomyces cerevisiae [7]): 1.4 µM
Log Ko [18]: 3.533
IC50 (L1210 [8]): 0.03 µM
logP [9]: > 2.42
EC50 (Escherichia coli [10]): 0.46 µM
IC50 (WiDr [11]): 0.28 µM

CCCCCCCCSC[S+]([O-])C[C@H](CO)NC(=O)/C=C/c1c(C)nc(O)nc1O (stereo not given in full)
IC50 (T-24): 0.06 µM
Rm [13]: 0.895
solubility [3]: 13 µg/mL (≈ 28.3 µM)
EC50 (Escherichia coli [4]): 60 µM
EC50 (Escherichia coli [16]): 4.4 µM
EC50 (Saccharomyces cerevisiae [5]): 300 µM
EC50 (Escherichia coli [6]): 1.6 µM
T/C (L1210 [14]): 151%
EC50 (Saccharomyces cerevisiae [7]): 1.3 µM
Log Ko [18]: 3.333
LD50 [15]: 29.5 mg/kg
IC50 (L1210 [8]): 0.1 µM
logP [9]: > 2.42
EC50 (Escherichia coli [10]): 0.25 µM
IC50 (WiDr [11]): 0.22 µM

Cc1nc(O)nc(O)c1/C=C/C(=O)N[C@@H](CO)C[S+]([O-])CSC1CCCCC1 (stereo not given in full)
EC50 (Escherichia coli [1]): 7.5 µM
EC50 (Escherichia coli [4]): 5.2 µM
EC50 (Saccharomyces cerevisiae [5]): 12 µM
EC50 (Escherichia coli [6]): 6.6 µM
EC50 (Saccharomyces cerevisiae [7]): 5.1 µM
IC50 (L1210 [8]): 0.6 µM
EC50 (Escherichia coli [10]): 0.04 µM
